Legend:
Cavia porcellus [1] = species on record: Cavia porcellus; test: Antispasmodic activity against isolated guinea pig ileum with metacholine as a spasmogen according to the method of Magnus.; format: functional; conditions: read-out: ID50 (the source's name)
Outline: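 Guinea pig ileum segment in a 25-mL organ bath of Tyrode solution at 37 °C, gassed with 5% CO2–95% O2, equilibrated about 30 min. Repeated standard methacholine chloride challenges (4 × 10^-6 M) confirm a consistent response. Percent inhibition of contraction is measured and ID50 is taken by linear regression.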

Cavia porcellus [2] = species on record: Cavia porcellus; test: Potency (isolated guinea pig ileum) relative to adiphenine was determined.; format: functional
[3] = target: Muscarinic acetylcholine receptor; test: Affinity for the Muscarinic acetylcholine receptor; format: protein assay, Rattus norvegicus
Rattus norvegicus = species on record: Rattus norvegicus; test: Potency (isolated rat ileum) relative to adiphenine was determined.; format: functional
[4] = target: Muscarinic acetylcholine receptor; test: pA2 value represents the affinity for the Muscarinic acetylcholine receptor and was calculated according to the Ariens and Van Rossum; format: protein assay
Outline: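 Terminal ileum from male Sprague-Dawley rats (250–300 g) killed by cervical dislocation, in a 10-mL bath of Tyrode solution at 35 °C gassed with 95% O2/5% CO2, equilibrated ≥30 min. Cumulative ACh 0.05–1.0 μg/mL at 3-min intervals gives the control curve. After washout and 30 min, compound is added; 10 min later ACh 1–300 μg/mL is given cumulatively. Contraction is read in mm. pA2 = pAx + log(x − 1), with x the ACh EC50 ratio, by linear regression over two or more experiments at four or more dose levels.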

SMILES	IC50 (Cavia porcellus [1]; Cavia porcellus, Ileum) [µM]	Relative potency (Cavia porcellus [2])	pA2 [3]	Relative potency (Rattus norvegicus)	IC50 (Cavia porcellus [1]) [µM]	pA2 [4]
CCN(CC)CCOC(=O)C(c1ccccc1)(c1ccccc1)C(C)C.Cl	1.3	0.57				
CCN(CC)CCOC(=O)C(CC)(c1ccccc1)c1ccccc1.Cl	0.33	2.24	6.63	0.15		
CCN(CC)CCOC(=O)C(CC(C)C)(c1ccccc1)c1ccccc1.Cl	1.2	0.62				
CCN(CC)CCOC(=O)C(C)(c1ccccc1)c1ccccc1.Cl	0.053	14	8.4	9		
C=C(C(=O)OCCN(CC)CC)c1ccccc1.Cl			5.86	0.03		
CCCCC(C(=O)OCCN(CC)CC)(c1ccccc1)c1ccccc1.Cl	2.6	0.28				
CCN(CC)CCOC(=O)C(CCCCO)c1ccccc1.Cl (racemic)		0.67			1.1	
CCN(CC)CCOC(=O)C(CO)c1ccccc1.Cl (racemic)		10.57		0.48	0.07	7.13
CCN(CC)CCO[C@H]1CCCC[C@@H]1c1ccccc1.Cl (relative stereo)			6.38	0.09		
CCN(CC)CCO[C@@H]1CCCC[C@@H]1c1ccccc1.Cl (relative stereo)			7.13	0.47		
CCN(CC)CCOC(=O)C(CCCCO)c1ccccc1.Cl (single isomer, unassigned; (+))	1	0.74				
CCN(CC)CCOC(=O)C(COS(=O)(=O)c1ccc(C)cc1)c1ccccc1.Cl (single isomer, unassigned; (+))			6.67	0.17		
CCN(CC)CCOC(=O)C(CO)c1ccccc1.Cl (single isomer, unassigned; (+))		3.52			0.21	
CCN(CC)CCOC(=O)C(COS(=O)(=O)c1ccc(C)cc1)c1ccccc1.Cl (single isomer, unassigned; (-))			6.42	0.09		
CCN(CC)CCOC(=O)C(CO)c1ccccc1.Cl (single isomer, unassigned; (-))		23.87	7.4	0.91	0.031	
CCN(CC)CCOC(=O)C(c1ccccc1)c1ccccc1.Cl [ADIPHENINE HYDROCHLORIDE]	0.74	1	7.45	1		
CCCC(C(=O)OCCN(CC)CC)(c1ccccc1)c1ccccc1.Cl [PROADIFEN HYDROCHLORIDE]	1.2	0.62				

Reference: ChEMBL document CHEMBL1123667, “Molecular modification of anticholinergics as probes for muscarinic receptors. 1. Amino esters of alpha-substituted phenylacetic acid and related analogues” (J Med Chem, 1987)
